Measured values published in PMC5817033 (Nuclear medicine and biology, 2017).
Several values for one entry are separate records, joined by “and”; a condition that tells them apart may be missing. Identical values can stand only once. Like-named read-outs stand apart in the source and are kept apart here.

Columns and labels:
[1] = pH 7, room temperature, over 23 hours after labeling
[2] = rat urine collected for 10 min after i.v. injection
[3] = rat plasma, ultrafiltration, mean of duplicate
[4] = Ex-vivo biodistribution of ^18F-1 co-injected with ^131I-OIH in normal rats; parameters: species or system Sprague-Dawley rats; conditions: mean ± SD
[5] = rat blood, mean of duplicate
[6] = normal rats, mean ± SD, cited from earlier work
[7] = cited from earlier work
[8] = rats, 1 h post injection; cited from earlier work
[9] = Thermal stability of labeling precursor by HPLC; type: physicochemical; conditions: 110 °C for 1 hour
Summary of the method: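 Tosylate labeling precursor heated at 110 °C for 1 hour. Stability is judged by comparing its HPLC chromatograms before and after heating.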

[10] = cited from earlier work; remark: listed apart in the source

Compound	Blood activity ([4]; 10 min after i.v. injection) [%ID]	Bowel activity (intestines and stomach) ([4]; 10 min after i.v. injection) [%ID]	Heart activity ([4]; 10 min after i.v. injection) [%ID]	Kidney activity ([4]; 10 min after i.v. injection) [%ID]	Liver activity ([4]; 10 min after i.v. injection) [%ID]	Lung activity ([4]; 10 min after i.v. injection) [%ID]	Spleen activity ([4]; 10 min after i.v. injection) [%ID]	Urine activity ([4]; 10 min after i.v. injection) [%ID]	Blood activity ([4]; 60 min after i.v. injection) [%ID]	Bowel activity (intestines and stomach) ([4]; 60 min after i.v. injection) [%ID]	Heart activity ([4]; 60 min after i.v. injection) [%ID]	Kidney activity ([4]; 60 min after i.v. injection) [%ID]	Liver activity ([4]; 60 min after i.v. injection) [%ID]	Lung activity ([4]; 60 min after i.v. injection) [%ID]	Spleen activity ([4]; 60 min after i.v. injection) [%ID]	Urine activity ([4]; 60 min after i.v. injection) [%ID]	Blood activity ([6]; 10 min after injection) [%ID]	Bowel activity (intestines and stomach) ([6]; 10 min after injection) [%ID]	Heart activity ([6]; 10 min after injection) [%ID]	Kidney activity ([6]; 10 min after injection) [%ID]	also measured
O=C([O-])CN(CC[18F])CC(=O)[O-].[C-]#[O+].[C-]#[O+].[C-]#[O+].[Re+] [^18F-1, rhenium-tricarbonyl-N-(2-[^18F]fluoroethyl)iminodiacetic acid]	5.2 ± 0.7	2.1 ± 1.7	0.1 ± 0.0	9.4 ± 2.0	5.6 ± 0.3	0.4 ± 0.1	0.1 ± 0.0	49.3 ± 3.7	0.3 ± 0.1	3.9 ± 2.0	0.0 ± 0.0	1.0 ± 0.7	0.4 ± 0.1	0.1 ± 0.1	0.0 ± 0.0	80.5 ± 4.4	–	–	–	–	In vitro stability of formulated solution (HPLC) [1]: No measurable decomposition; In vivo stability: HPLC analysis of urine for metabolites [2]: only the intact parent compound; Plasma protein binding (PPB) [3]: 87%; %Urine: urine activity as a percentage of ^131I-OIH (^18F/^131I-OIH ratio) ([4]; 10 min): 92% and 92 ± 14%; Bone uptake ([4]; 10 min after i.v. injection): 0.08 ± 0.01 %ID/g; %Urine: urine activity as a percentage of ^131I-OIH (^18F/^131I-OIH ratio) ([4]; 60 min): 95% and 95 ± 5%; Erythrocyte uptake (RCB) [5]: 21%
^99mTc(CO)3(2-fluoroethyl)iminodiacetic acid [^99mTc-1]	–	–	–	–	–	–	–	–	–	–	–	–	–	–	–	–	5.1 ± 0.9	2.9 ± 0.5	0.1 ± 0.0	6.6 ± 2.1	%Urine: urine activity as a percentage of ^131I-OIH (^99mTc/^131I-OIH ratio) ([6]; 10 min): 100 ± 4%; Liver activity ([6]; 10 min after injection): 5.9 ± 0.8 %ID; Lung activity ([6]; 10 min after injection): 0.4 ± 0.2 %ID; Spleen activity ([6]; 10 min after injection): 0.1 ± 0.0 %ID; Urine activity ([6]; 10 min after injection): 54.1 ± 7.2 %ID; %Urine: urine activity as a percentage of ^131I-OIH (^99mTc/^131I-OIH ratio) ([6]; 60 min): 99 ± 2%; Blood activity ([6]; 60 min after injection): 0.3 %ID and 0.3 ± 0.1 %ID; Bowel activity (intestines and stomach) ([6]; 60 min after injection): 2.9 ± 1.4 %ID; Heart activity ([6]; 60 min after injection): 0.0 ± 0.0 %ID; Kidney activity ([6]; 60 min after injection): 0.7 ± 0.2 %ID; Liver activity ([6]; 60 min after injection): 0.8 ± 0.1 %ID; Lung activity ([6]; 60 min after injection): 0.1 ± 0.1 %ID; Spleen activity ([6]; 60 min after injection): 0.1 ± 0.2 %ID; Urine activity ([6]; 60 min after injection): 79.2 ± 6.4 %ID; Erythrocyte uptake ([7]; rats): 20%
O=C(O)CNC(=O)c1ccc([18F])cc1 [^18F-PFH, p-^18F-fluorohippuran]	–	–	–	–	–	–	–	–	–	–	–	–	–	–	–	–	–	–	–	–	Activity in blood [8]: ~ 0.3 %ID; Activity in urine [8]: ~ 81 % ID
rhenium-tricarbonyl-N-(2-(4-methylbenzenesulphonate)ethyl))iminodiacetic acid [Re-OTs]	–	–	–	–	–	–	–	–	–	–	–	–	–	–	–	–	–	–	–	–	Stability on heating (HPLC) [9]: stable
O=C(O)CNC(=O)c1ccccc1[131I] [OIH, ^131I-orthoidodohippurate]	4.5 ± 0.4	1.3 ± 0.6	0.1 ± 0.0	5.2 ± 1.6	2.8 ± 0.6	0.3 ± 0.1	0.1 ± 0.0	54.4 ± 6.9	0.8 ± 0.1	1.1 ± 0.2	0.0 ± 0.0	1.0 ± 0.8	0.6 ± 0.1	0.1 ± 0.1	0.0 ± 0.0	84.8 ± 3.8	5.8 ± 1.0	1.8 ± 0.2	0.2 ± 0.0	4.8 ± 0.8	Liver activity ([6]; 10 min after injection): 3.0 ± 0.9 %ID; Lung activity ([6]; 10 min after injection): 0.4 ± 0.1 %ID; Spleen activity ([6]; 10 min after injection): 0.1± 0.0 %ID; Urine activity ([6]; 10 min after injection): 54.2 ± 9.2 %ID; Blood activity ([6]; 60 min after injection): 0.5 ± 0.4 %ID; Bowel activity (intestines and stomach) ([6]; 60 min after injection): 1.2 ± 0.5 %ID; Heart activity ([6]; 60 min after injection): 0.1 ± 0.0 %ID; Kidney activity ([6]; 60 min after injection): 0.5 ± 0.2 %ID; Liver activity ([6]; 60 min after injection): 0.5 ± 0.1 %ID; Lung activity ([6]; 60 min after injection): 0.1 ± 0.1 %ID; Spleen activity ([6]; 60 min after injection): 0.1 ± 0.1 %ID; Urine activity ([6]; 60 min after injection): 80.2 ± 5.3 %ID; Red cell uptake [7]: 35%; Plasma protein binding [10]: 44%
